Measurements from different studies.
Compare with care: the assays were run in different laboratories.
Effect on: cell growth or viability

Structure (SMILES)	cell line	method	time	IC50
COc1cc(/C=C/C(=O)CC(=O)/C=C/c2ccc(O)c(OC)c2)ccc1O	LLC-PK1	MTT	72 h	> 25 µM
CC1Cc2c(O)c(C(=O)N3Cc4ccccc4C3)cc(C(C)C)c2C1=O (stereo not drawn)	UMUC3	ATP luminescence	72 h	70.4 µM
CCCCCC/N=C1\c2cc(C(N)=O)nc3c(N)c(Cl)c(N)c(c23)N1C	HCC44			1.1 µM
O=c1c(O)c(-c2ccc(O)cc2)oc2cc(O)cc(O)c12	RD	WST-1	48 h	54.1 µM
c1csc([I+]c2cccs2)c1	Caco-2	trypan blue	48 h	~0.5 µM
CC(O)(CS(=O)(=O)c1ccc(F)cc1)C(=O)Nc1ccc(C#N)c(C(F)(F)F)c1 (stereo not drawn)	LAPC4	MTT	7 days	9 µM
Cn1nnc2c(C(N)=O)ncn2c1=O	U-118-MG	resazurin	7 days	322 µM
CC(C)c1cc(C(=O)N2Cc3ccccc3C2)c(O)c2c1C(=O)C=C2	UMUC3	ATP luminescence	72 h	1.18 µM
COc1cccc2c1C(=O)c1c(O)c3c(c(O)c1C2=O)C[C@@](O)(C(=O)CO)C[C@@H]3O[C@H]1C[C@H](N)[C@H](O)[C@H](C)O1	F180	MTT	48 h	9.39 µM
COc1cccc2c1C(=O)c1c(O)c3c(c(O)c1C2=O)C[C@@](O)(C(=O)CO)C[C@@H]3O[C@H]1C[C@H](N)[C@H](O)[C@H](C)O1	Caco-2	MTT	48 h	17.8 µM
COc1cc([C@@H]2c3cc4c(cc3[C@@H](O[C@@H]3O[C@@H]5CO[C@@H](C)O[C@H]5[C@H](O)[C@H]3O)[C@H]3COC(=O)[C@H]23)OCO4)cc(OC)c1O	Caco-2	MTS	24 h	21.8 µM
CCN(CC)CCNC(=O)c1c(C)[nH]c(/C=C2\C(=O)Nc3ccc(F)cc32)c1C	Swiss-3T3		72 h	4.43 µM
COc1cc(/C=C/C(=O)/C=C/c2c(C)nn(-c3ccccc3)c2Cl)ccc1O	LLC-PK1	MTT	72 h	9.56 µM
Cc1ccc(-c2nn(-c3ccc(S(C)(=O)=O)cc3)cc2/C=N\N=c2/[nH]c(-c3ccc([N+](=O)[O-])cc3)cs2)cc1	F180	MTT	48 h	99.5 µM
Cc1cccc(-n2ncc(Br)c(Br)c2=O)c1	NCI-H1650	resazurin	96 h	0.74 µM
CS(=O)(=O)c1ccc(-n2cc(/C=N/N=c3\[nH]c(-c4ccc([N+](=O)[O-])cc4)cs3)c(-c3ccc(Br)cc3)n2)cc1	F180	MTT	48 h	71.8 µM
COc1cc(N2CCC(N3CCN(C)CC3)CC2)ccc1Nc1ncc(Cl)c(Nc2ccccc2S(=O)(=O)C(C)C)n1	RD		72 h	0.25 µM
C=C1Cc2c(O)c(C(=O)N3Cc4ccccc4C3)cc(C(C)C)c2C1=O	UMUC3	ATP luminescence	72 h	> 100 µM
CCCCN(CCCC)C(=O)c1ncn2c(=O)n(C)nnc12	U-118-MG	resazurin	7 days	62 µM
COc1cc2nccc(Oc3ccc(NC(=O)C4(C(=O)Nc5ccc(F)cc5)CC4)cc3)c2cc1OC	RD		72 h	1.21 µM
CC(C)c1cc(C(=O)N2Cc3ccccc3C2)c(O)c2c1CC=C2	UMUC3	ATP luminescence	72 h	51.3 µM
COc1cc(/C=C/C(=O)/C=C/c2c(C)nn(-c3cccc([N+](=O)[O-])c3)c2Cl)cc(OC)c1O	LLC-PK1	MTT	72 h	15.4 µM
O=C(Nc1ccc(Cl)cc1)c1ccc([N+](=O)[O-])o1	NCI-H1650	resazurin	96 h	0.38 µM
CC(C)c1cc(C(=O)N2Cc3ccccc3C2)c(O)c2c1CCC2	UMUC3	ATP luminescence	72 h	57.4 µM

Structure (SMILES)	cell line	method	time	IC50
COc1cc(Nc2nccc(-c3cnn4nc(OC)ccc34)n2)cc(C(F)(F)F)c1	U-118-MG	ATP luminescence		0.12 µM
CC(=O)OC[C@H]1O[C@@H]([S-])[C@H](OC(C)=O)[C@@H](OC(C)=O)[C@@H]1OC(C)=O.CCP(CC)CC.[Au+]	IMR-90	resazurin		6.77 µM
C[C@@H]1[C@H](O)[C@@H](C)/C=C/C=C/C=C/C=C/C=C/C=C/C=C/[C@H](O[C@@H]2O[C@H](C)[C@@H](O)[C@H](N)[C@@H]2O)C[C@@H]2O[C@](O)(C[C@@H](O)C[C@@H](O)[C@H](O)CC[C@@H](O)C[C@@H](O)CC(=O)O[C@H]1C)C[C@H](O)[C@H]2C(=O)O	LLC-PK1	neutral red	48 h	0.6 µg/mL
CC(C)c1cc(C(=O)N2Cc3ccccc3C2)c(O)c2[nH]nnc12	UMUC3	ATP luminescence	72 h	> 100 µM
Nc1ncnc2c1ncn2[C@@H]1O[C@H](CO)[C@@H](O)[C@H]1O	RD	WST-1	48 h	66.5 µM
CC(=O)O[C@H]1C(=O)[C@@]2(C)[C@H]([C@H](OC(=O)c3ccccc3)[C@]3(O)C[C@H](OC(=O)[C@H](O)[C@@H](NC(=O)c4ccccc4)c4ccccc4)C(C)=C1C3(C)C)[C@]1(OC(C)=O)CO[C@@H]1C[C@@H]2O	A2780	fluorescence	72 h	0.00026 µM
COc1ccc(/C=C/C(=O)/C=C/c2cn(-c3ccccc3)nc2-c2ccccc2)cc1O	LLC-PK1	MTT	72 h	8.39 µM
CC(C)c1cc(C(=O)N2Cc3ccccc3C2)c(O)c2nc[nH]c12	UMUC3	ATP luminescence	72 h	53 µM
CC1(C)CC[C@]2(C)CC[C@]3(C)C(=CC[C@@H]4[C@@]5(C)CC[C@H](O)C(C)(C)[C@@H]5CC[C@]43C)[C@@H]2C1	RD	WST-1	48 h	93.7 µM
CON=C1CCc2c(O)c(C(=O)N3Cc4ccccc4C3)cc(C(C)C)c21	UMUC3	ATP luminescence	72 h	78.2 µM
COc1ccc(CCNC(=O)C(=O)Nc2ccc(Cl)cc2)cc1	NCI-H2122			< 0.1 µM
COc1cccc(C(=O)O[C@@H]2CN3Cc4c(cc5c(c4OC)OCO5)[C@@]24C=C[C@H](OC)C[C@@H]34)c1	A2780	WST-1		> 10 µM
O=c1c(O)c(-c2ccc(O)c(O)c2)oc2cc(O)cc(O)c12	RD	WST-1	48 h	29.8 µM
CNC(=O)c1cc(Oc2ccc(NC(=O)Nc3ccc(Cl)c(C(F)(F)F)c3)cc2)ccn1	Swiss-3T3	SRB		0.427 µM
COc1ccc(/C=C/C(=O)/C=C/c2c(C)nn(-c3cccc([N+](=O)[O-])c3)c2Cl)cc1OC	LLC-PK1	MTT	72 h	21 µM
Cc1[nH]c(/C=C2\C(=O)Nc3ccc(S(=O)(=O)N(C)c4cccc(Cl)c4)cc32)c(C)c1C(=O)N1CCN(C)CC1	RD		72 h	2.11 µM
COc1cc(/C=C/C(=O)/C=C/c2c(C)nn(-c3ccccc3)c2Cl)cc(OC)c1O	LLC-PK1	MTT	72 h	12.9 µM
CC(C)Cc1ccc(-c2nn(-c3ccc(S(C)(=O)=O)cc3)cc2/C=N/N=c2\[nH]c(-c3ccc(Br)cc3)cs2)cc1	F180	MTT	48 h	73.7 µM
CCSC(=O)c1ncn2c(=O)n(C)nnc12	U-118-MG	resazurin	7 days	165 µM
CS(=O)(=O)c1ccc(-n2cc(/C=N/N=c3\[nH]c(-c4ccc([N+](=O)[O-])cc4)cs3)c(-c3ccc([N+](=O)[O-])cc3)n2)cc1	F180	MTT	48 h	70.6 µM
CN1C(=O)c2cc(C(N)=O)nc3c(N)c(Cl)c(N)c1c23	HCC44			15.3 µM
CC(C)C[C@H](NC(=O)[C@H](Cc1ccccc1)NC(=O)c1cnccn1)B(O)O	U-118-MG	ATP luminescence		0.0075 µM
CS(=O)(=O)c1ccc(-n2cc(/C=N/N=c3\[nH]c(-c4ccc(Br)cc4)cs3)c(-c3ccc(Br)cc3)n2)cc1	F180	MTT	48 h	59.8 µM
CCN(CC)C(=O)c1ncn2c(=O)n(C)nnc12	U-118-MG	resazurin	7 days	80 µM
